The structures appear in SMILES notation. Active and inactive are the calls of the source.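 Rule for the calls, unless noted: active = duplicate-averaged activation above buffer control mean plus 5 SD of those controls; inactive = the rest.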

For 40 compounds, activation, outcome and potentiation results are on record in PubChem BioAssay.

Chain of Potassium voltage-gated channel subfamily KQT member 1 (Homo sapiens) (P51787 whole entry, looked up): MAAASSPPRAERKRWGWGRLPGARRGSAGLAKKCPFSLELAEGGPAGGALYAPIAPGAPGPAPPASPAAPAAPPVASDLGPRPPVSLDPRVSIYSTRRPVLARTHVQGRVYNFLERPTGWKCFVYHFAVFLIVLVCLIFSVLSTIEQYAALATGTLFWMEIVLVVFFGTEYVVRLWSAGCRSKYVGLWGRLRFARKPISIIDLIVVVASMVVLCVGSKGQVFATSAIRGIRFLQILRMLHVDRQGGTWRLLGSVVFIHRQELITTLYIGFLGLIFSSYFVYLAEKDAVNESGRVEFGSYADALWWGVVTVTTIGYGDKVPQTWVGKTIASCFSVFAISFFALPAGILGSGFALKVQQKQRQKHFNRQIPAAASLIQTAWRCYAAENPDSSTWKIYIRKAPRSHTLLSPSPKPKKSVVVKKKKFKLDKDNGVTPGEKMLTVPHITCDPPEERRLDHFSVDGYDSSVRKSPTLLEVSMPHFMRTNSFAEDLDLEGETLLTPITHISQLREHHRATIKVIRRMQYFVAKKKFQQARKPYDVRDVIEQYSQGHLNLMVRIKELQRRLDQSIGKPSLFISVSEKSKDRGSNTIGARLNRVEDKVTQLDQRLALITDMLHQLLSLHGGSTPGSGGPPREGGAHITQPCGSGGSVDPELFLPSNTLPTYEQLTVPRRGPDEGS

Tested on in one experiment: not listed separately
The experiment is described as follows: nonspecific flux increase, KCNQ1-free cells – parental CHO cells, counter-screen for KCNQ1 potentiator project (AID 493006). To be noted: parental CHO-K1 cells, FluxOR thallium flux, at 10 µM; active compounds read high. Put shortly:
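Test system: parental CHO-K1 cells, FluxOR dye-loaded / Probe or stimulus: potassium plus thallium depolarizing stimulus, 5x stock 12.5 mM K2SO4, Tl2SO4 / Timing: overnight 37 °C plating, 90 min dye, 20 min dark compound / Measured by: kinetic thallium-flux fluorescence / Read-out: max-minus-min fluorescence over baseline, percent of buffer-to-R-L3 span / Benchmarks: buffer and R-L3 controls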
Regarding `C=CCSc1nc2sc3c(c2c(=O)n1CC)CCc1ccccc1-3`, the activation is 160% (active).

As for `CCOC(=O)c1c(NC(=S)NCCc2ccccc2)sc2c1CC(C(C)C)OC2` (stereo not given), the outcome was inactive.

In the case of `O=C(C1CCCCC1)N(CCN1CCCC1)c1nc2ccccc2s1`, the result was inactive.

In the case of `CCN(CC)CC(=O)Nc1ccc2c(c1)Nc1ccccc1CC2`, the activation is 234% (active).

Regarding `COc1ccc2nc(N=Nc3ccc(O)c4ccccc34)sc2c1`, the activation was 210% (active).

For the compound `Cc1ccccc1-c1nc(-c2ccccn2)no1`, the outcome was inactive.

`O=C(NNc1nc2c(F)cccc2s1)c1cc(=O)c2ccccc2o1`: the result was inactive.

On to `Cc1ccc(C(=O)CC(=O)c2cc(Cl)ccc2O)cc1`, for which the activation was 150% (active).

For `O=C(NC(=S)N1CCc2ccccc21)c1ccccc1`, the activation is 308% (active).

As to `COc1ccc(CCNC(=O)c2ccc(N(C)S(=O)(=O)c3ccc(C)cc3)cc2)cc1OC`, the result was inactive.

Consider `Oc1c(Cl)cc(Cl)cc1C=Nc1ccc2c(c1)OCCO2`, for which the activation is 174% (active).

Consider `O=C(CC(=O)c1ccccc1O)c1cccc(F)c1`, for which the activation was 164% (active).

On to `ON/C=N/C(=S)Nc1ncc(C(F)(F)F)cc1Cl`, for which the activation is 264% (active).

Consider `Cc1cc(C(=O)N/N=C/c2cccs2)no1`, for which the outcome was inactive.

For `COc1ccc(NC(=O)CCCSc2nc(-c3ccco3)cc(C(F)(F)F)n2)cc1OC`, the outcome was inactive.

Regarding `CN1C(=O)/C(=N\OC(=O)c2cccc3ccccc23)c2ccccc21`, the result was inactive.

Regarding `COc1ccc(CN(C)C(=O)c2ccc3ccccc3n2)cc1F`, the outcome was inactive.

Regarding `CCOc1ccc2[nH]c(=O)c(CN(CCN3CCCC3)C(=S)Nc3ccccc3OCC)cc2c1`, the activation was 137% (active).

Consider `COCCn1c(SCC(=O)NCc2ccc3c(c2)OCO3)nnc1C(C)C`, for which the outcome was inactive.

As to `CCOC(=O)Cn1c(=N)n(CCOc2ccc(Br)cc2)c2ccccc21`, the outcome was inactive.

Consider `O=C(NN=C1c2ccccc2-c2ccccc21)c1cccc(Br)c1`, for which the activation was 196% (active).

As to `O=C(NNc1nc2c(F)cc(F)cc2s1)c1ccccc1`, the result was inactive.

On to `COc1ccccc1OCCSc1nc2ccccc2n1CCC(=O)O`, for which the result was inactive.

Regarding `CC(=O)SCC(=O)N=c1sc2cc(F)ccc2n1C`, the result was inactive.

As to `O=C(Nc1nnc(-c2ccc3c(c2)CCCC3)o1)c1ccccc1Cl`, the activation is 184% (active).

With `COc1ccc(/C=C2\SC(=S)N(NS(=O)(=O)c3ccc(C)cc3)C2=O)c(OC)c1`, the activation was 138% (active).

Consider `CC(=O)OCC(=O)[C@@]1(OC(C)=O)[C@@H](C)C[C@H]2[C@@H]3C[C@H](F)C4=CC(=O)C=C[C@]4(C)[C@@]3(F)[C@@H](O)C[C@@]21C`, for which the result was inactive.

As for `O=C(NC(=S)Nc1ccccc1Br)c1ccco1`, the outcome was inactive.

As to `CCCCCc1ccc(C(=O)CCCC)c(=S)[nH]1`, the activation was 277% (active).

For `CC(C)NC(=O)/C(=C/c1cn(-c2ccccc2)nc1-c1cccc([N+](=O)[O-])c1)NC(=O)c1ccccc1`, the outcome was inactive.

On to `C=CCN(CC=C)C(=S)NC(=O)c1ccc(OC)cc1`, for which the activation was 187% (active).

Turning to `Cc1ccc(N2C(=O)N3[C@H](c4ccc(F)cc4)[C@@H]4C(=O)N(C5CCCCC5)C(=O)[C@@H]4[C@]3(Cc3ccccc3)C2=O)cc1`, the outcome was inactive.

Consider `NC(=O)CSc1nnc(-c2ccccc2Br)n1-c1cccc(C(F)(F)F)c1`, for which the outcome was inactive.

As for `COc1ccc2nc(/N=C/c3c(C)[nH]n(-c4ccc(C)cc4C)c3=O)sc2c1`, the activation was 232% (active).

Consider `CN(C)CC1CCCCC1OC(=O)/C=C/c1ccc(Cl)cc1Cl` (stereo not given), for which the outcome was inactive.

Take `CC1(N2CCCCC2)CC2(O)C(=[N+]1[O-])CCC/C2=N\O` (stereo not given): the outcome was inactive.

As for `C=CCn1c(O)c(N=NC(=S)Nc2ccccc2C)c2cc(S(=O)(=O)N3CCOCC3)ccc21`, the activation is 218% (active).

Regarding `CC(=O)c1c(C)[nH]c(C(=O)Nc2cccc(C(F)(F)F)c2)c1C`, the outcome was inactive.

Turning to `OCCN1CCN(C2CCC(c3ccc(F)cc3)c3ccc(F)cc32)CC1` (stereo not given), the outcome was inactive.

As for `CCc1nccn1S(=O)(=O)c1ccc2ccc(C)cc2c1`, the outcome was inactive.

Another experiment deals with Potassium voltage-gated channel subfamily KQT member 1 (Homo sapiens) (UniProt P51787). Nature of the experiment: enhancement of KCNQ1 channel thallium flux – FluxOR thallium flux, CHO cells, duplicates, confirmation (AID 493007;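 active = potentiation averaged over duplicate wells exceeding buffer-only control mean by more than 3 SD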;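 for outcome: cells depolarized by a potassium plus thallium sulfate stimulus after compound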;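 for potentiation: 0% = buffer-only wells and 100% = R-L3 activator control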). The conditions noted are these: KCNQ1 cell line, FluxOR thallium flux fluorescence, at 10 µM; active compounds read high, % of reference activator effect, buffer zero. Put shortly:
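Assay system: CHO cells carrying KCNQ1 | Controls: Buffer and R-L3 controls | Schedule: FluxOR dye loading 90 min, compound exposure 20 min, room temperature | Read-out: Baseline-normalized fluorescence change, percent of buffer-to-R-L3 range | Replicates: Each compound tested in duplicate | Technique: Kinetic thallium influx fluorescence with FluxOR dye, 10 s baseline, 110 s post-stimulus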
For the compound `C=CCSc1nc2sc3c(c2c(=O)n1CC)CCc1ccccc1-3`, the potentiation was 91% (active).

For the compound `CCOC(=O)c1c(NC(=S)NCCc2ccccc2)sc2c1CC(C(C)C)OC2` (stereo not given), the potentiation was 32% (active).

In the case of `O=C(C1CCCCC1)N(CCN1CCCC1)c1nc2ccccc2s1`, the outcome was inactive.

On to `CCN(CC)CC(=O)Nc1ccc2c(c1)Nc1ccccc1CC2`, for which the potentiation is 98% (active).

Take `COc1ccc2nc(N=Nc3ccc(O)c4ccccc34)sc2c1`: the potentiation is 83.5% (active).

Regarding `Cc1ccccc1-c1nc(-c2ccccn2)no1`, the outcome was inactive.

In the case of `O=C(NNc1nc2c(F)cccc2s1)c1cc(=O)c2ccccc2o1`, the outcome was inactive.

With `Cc1ccc(C(=O)CC(=O)c2cc(Cl)ccc2O)cc1`, the potentiation is 42.5% (active).

For `O=C(NC(=S)N1CCc2ccccc21)c1ccccc1`, the potentiation is 162% (active).

On to `COc1ccc(CCNC(=O)c2ccc(N(C)S(=O)(=O)c3ccc(C)cc3)cc2)cc1OC`, for which the outcome was inactive.

Consider `Oc1c(Cl)cc(Cl)cc1C=Nc1ccc2c(c1)OCCO2`, for which the potentiation is 25.5% (active).

Turning to `O=C(CC(=O)c1ccccc1O)c1cccc(F)c1`, the potentiation is 50.5% (active).

Regarding `ON/C=N/C(=S)Nc1ncc(C(F)(F)F)cc1Cl`, the potentiation was 69% (active).

Consider `Cc1cc(C(=O)N/N=C/c2cccs2)no1`, for which the outcome was inactive.

Take `COc1ccc(NC(=O)CCCSc2nc(-c3ccco3)cc(C(F)(F)F)n2)cc1OC`: the result was inactive.

Take `CN1C(=O)/C(=N\OC(=O)c2cccc3ccccc23)c2ccccc21`: the result was inactive.

As to `COc1ccc(CN(C)C(=O)c2ccc3ccccc3n2)cc1F`, the result was inactive.

Consider `CCOc1ccc2[nH]c(=O)c(CN(CCN3CCCC3)C(=S)Nc3ccccc3OCC)cc2c1`, for which the outcome was inactive.

In the case of `COCCn1c(SCC(=O)NCc2ccc3c(c2)OCO3)nnc1C(C)C`, the outcome was inactive.

Take `CCOC(=O)Cn1c(=N)n(CCOc2ccc(Br)cc2)c2ccccc21`: the outcome was inactive.

`O=C(NN=C1c2ccccc2-c2ccccc21)c1cccc(Br)c1`: the potentiation was 42.5% (active).

As for `O=C(NNc1nc2c(F)cc(F)cc2s1)c1ccccc1`, the result was inactive.

With `COc1ccccc1OCCSc1nc2ccccc2n1CCC(=O)O`, the outcome was inactive.

`CC(=O)SCC(=O)N=c1sc2cc(F)ccc2n1C`: the outcome was inactive.

In the case of `O=C(Nc1nnc(-c2ccc3c(c2)CCCC3)o1)c1ccccc1Cl`, the potentiation is 83% (active).

For `COc1ccc(/C=C2\SC(=S)N(NS(=O)(=O)c3ccc(C)cc3)C2=O)c(OC)c1`, the potentiation was 77.5% (active).

Regarding `CC(=O)OCC(=O)[C@@]1(OC(C)=O)[C@@H](C)C[C@H]2[C@@H]3C[C@H](F)C4=CC(=O)C=C[C@]4(C)[C@@]3(F)[C@@H](O)C[C@@]21C`, the result was inactive.

Turning to `O=C(NC(=S)Nc1ccccc1Br)c1ccco1`, the result was inactive.

Take `CCCCCc1ccc(C(=O)CCCC)c(=S)[nH]1`: the potentiation was 154% (active).

With `CC(C)NC(=O)/C(=C/c1cn(-c2ccccc2)nc1-c1cccc([N+](=O)[O-])c1)NC(=O)c1ccccc1`, the result was inactive.

As to `C=CCN(CC=C)C(=S)NC(=O)c1ccc(OC)cc1`, the potentiation was 43.5% (active).

Take `Cc1ccc(N2C(=O)N3[C@H](c4ccc(F)cc4)[C@@H]4C(=O)N(C5CCCCC5)C(=O)[C@@H]4[C@]3(Cc3ccccc3)C2=O)cc1`: the outcome was inactive.

For `NC(=O)CSc1nnc(-c2ccccc2Br)n1-c1cccc(C(F)(F)F)c1`, the potentiation is 43.5% (active).

For the compound `COc1ccc2nc(/N=C/c3c(C)[nH]n(-c4ccc(C)cc4C)c3=O)sc2c1`, the potentiation is 113% (active).

For the compound `CN(C)CC1CCCCC1OC(=O)/C=C/c1ccc(Cl)cc1Cl` (stereo not given), the outcome was inactive.

On to `CC1(N2CCCCC2)CC2(O)C(=[N+]1[O-])CCC/C2=N\O` (stereo not given), for which the outcome was inactive.

As for `C=CCn1c(O)c(N=NC(=S)Nc2ccccc2C)c2cc(S(=O)(=O)N3CCOCC3)ccc21`, the potentiation was 45% (active).

With `CC(=O)c1c(C)[nH]c(C(=O)Nc2cccc(C(F)(F)F)c2)c1C`, the result was inactive.

On to `OCCN1CCN(C2CCC(c3ccc(F)cc3)c3ccc(F)cc32)CC1` (stereo not given), for which the outcome was inactive.

For the compound `CCc1nccn1S(=O)(=O)c1ccc2ccc(C)cc2c1`, the outcome was inactive.
